{
  "source": "ChEMBL document CHEMBL4334439",
  "about": "“Discovery, Optimization, and Target Identification of Novel Potent Broad-Spectrum Antiviral Inhibitors” (J Med Chem, 2019)",
  "key": {"Hepatitis C virus [1]": {"test_system": "Hepatitis C virus", "assay": "Antiviral activity against GFP-fused HCV JFH-1 harboring K78E/E2-G451R/NS3-M260K/NS5A-T462I mutant infected in human Huh7.5.1 cells assessed as reduction in viral infection preincubated for 2 hrs followed by viral infection and measured after 48 hrs by epifluorescence microscopic analysis", "type": "functional, organism-based", "settings": "Hepacivirus hominis", "summary_of_the_method": "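Huh7.5.1 cells at 3×10^4/well, cultured overnight at 37 °C in 5% CO2, were pretreated 2 h with compound over 0.0004–0.05 μM. Cells were then infected with HCV-GFP at MOI 1, and GFP expression was imaged by epifluorescence microscopy at 48 hpi.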"}, "Hepatitis C virus [2]": {"test_system": "Hepatitis C virus", "assay": "Antiviral activity against EGFP-fused HCV JFH-1 harboring K78E/E2-G451R/NS3-M260K/NS5A-T462I mutation infected in human Huh7.5.1 cells assessed as combination index after 2 days in presence of ribavirin by qRT-PCR analysis", "type": "functional, Hepacivirus hominis", "summary_of_the_method": "(§1)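 In HCVcc-infected Huh7.5.1 cells (1×10^4/well, overnight, 37 °C), compound was given at various concentrations alone or with the named approved antiviral. After 2 days HCV RNA was quantified by qRT-PCR to derive the combination index.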"}, "Hepatitis C virus [3]": {"test_system": "Hepatitis C virus", "assay": "Antiviral activity against EGFP-fused HCV JFH-1 harboring K78E/E2-G451R/NS3-M260K/NS5A-T462I mutation infected in human Huh7.5.1 cells assessed as reduction in viral RNA level after 2 days in presence of sofosbuvir by qRT-PCR analysis", "type": "functional, organism-based", "settings": "Hepacivirus hominis", "summary_of_the_method": "(§2)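 Huh7.5.1 cells at 1×10^4/well, grown overnight at 37 °C. HCVcc was mixed with serially diluted compound (top 30 or 6 μM), given alone or with the named drug, and added to the cells. Viral RNA was read by qRT-PCR after 2 days. EC50 is the concentration giving 50% RNA reduction.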"}, "[4]": {"target": "T1, Ribose-phosphate pyrophosphokinase 1 (Homo sapiens) (UniProt P60891)", "T1 sequence (whole entry)": "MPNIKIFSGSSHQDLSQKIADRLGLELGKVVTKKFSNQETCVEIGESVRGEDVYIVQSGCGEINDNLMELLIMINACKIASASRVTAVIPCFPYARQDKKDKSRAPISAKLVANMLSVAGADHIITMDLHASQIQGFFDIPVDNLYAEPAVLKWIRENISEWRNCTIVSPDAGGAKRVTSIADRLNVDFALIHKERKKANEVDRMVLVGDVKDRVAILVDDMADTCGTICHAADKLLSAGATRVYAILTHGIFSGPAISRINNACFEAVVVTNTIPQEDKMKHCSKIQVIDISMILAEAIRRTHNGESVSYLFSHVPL", "assay": "Binding affinity to PRPS1 (unknown origin)"}, "[5]": {"assay": "Cytotoxicity against MDCK cells infected with Gaussia tagged Influenza A virus (A/Puerto Rico/8/34(H1N1)) measured after 48 hrs by WST1 assay", "type": "cell-based, Canis lupus familiaris", "settings": "dog", "summary_of_the_method": "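Cells at 1×10^4/well, cultured overnight at 37 °C, were incubated 48 h with serially diluted compound. Viability was read by WST-1 absorbance (OD450/OD630).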"}, "[6]": {"target": "T2, Membrane protein MLC1 (Homo sapiens) (UniProt Q15049)", "T2 sequence (whole entry)": "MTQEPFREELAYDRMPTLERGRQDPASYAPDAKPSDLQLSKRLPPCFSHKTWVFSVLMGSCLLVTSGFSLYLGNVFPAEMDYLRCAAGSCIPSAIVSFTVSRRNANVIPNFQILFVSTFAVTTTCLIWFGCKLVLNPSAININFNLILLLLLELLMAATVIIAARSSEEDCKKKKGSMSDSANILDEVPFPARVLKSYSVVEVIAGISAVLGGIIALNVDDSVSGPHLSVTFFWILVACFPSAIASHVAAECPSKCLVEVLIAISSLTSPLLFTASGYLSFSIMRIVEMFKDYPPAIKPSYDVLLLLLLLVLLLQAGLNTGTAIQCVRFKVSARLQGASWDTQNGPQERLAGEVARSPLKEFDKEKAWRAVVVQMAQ", "assay": "Binding affinity to MLC1 in human Huh7.5.1 cell lysate infected with HCV at 0.1 to 10 uM incubated for 1 hr followed by 10000 mJ/cm2 UV irradiation for 10 mins and subsequent addition of biotin-N3 measured after 1 hr by ABPP Gel-based by LC/MS/MS analysis", "type": "subcellular"}, "[7]": {"assay": "Selectivity index, ratio of CC50 for MDCK cells to EC50 for Gaussia tagged A/PR/08/34(H1N1) virus infected in MDCK cells", "type": "toxicity, cell-based", "settings": "dog, read-out: Ratio CC50/EC50", "summary_of_the_method": "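MDCK cells seeded at 1×10^5/well overnight, infected with A/PR/08/34(H1N1)-Gaussia luciferase at MOI 0.1, then given 0.05–20 µM compound immediately. Virus read by luminescence or qRT-PCR at 24 hpi; EC50 at 50% signal reduction. CC50 by WST-1 (OD450/OD630) after 48 h of serially diluted compound.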"}, "Hepatitis C virus [8]": {"test_system": "Hepatitis C virus", "assay": "Antiviral activity against EGFP-fused HCV JFH-1 harboring K78E/E2-G451R/NS3-M260K/NS5A-T462I mutation infected in human Huh7.5.1 cells assessed as reduction in viral RNA level after 2 days in presence of telaprevir by qRT-PCR analysis", "type": "functional, organism-based", "settings": "Hepacivirus hominis", "summary_of_the_method": "as §2"}, "Hepatitis C virus [9]": {"test_system": "Hepatitis C virus", "assay": "Antiviral activity against EGFP-fused HCV JFH-1 harboring K78E/E2-G451R/NS3-M260K/NS5A-T462I mutation infected in human Huh7.5.1 cells assessed as combination index after 2 days in presence of IFNalpha by qRT-PCR analysis", "type": "functional, Hepacivirus hominis", "summary_of_the_method": "as §1"}, "[10]": {"assay": "Cytotoxicity against human Huh7.5.1 cells infected with ZIKV assessed as decrease in cell viability after 48 hrs by WST1 assay", "type": "cell-based", "summary_of_the_method": "(§3)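 Cells seeded at 1 × 10^4 per well and cultured overnight at 37 °C, then incubated 48 h with serially diluted compounds. Viability read with WST-1 reagent as absorbance at OD450/OD630.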"}, "Enterovirus A71": {"test_system": "Enterovirus A71", "assay": "Antiviral activity against EV71 infected in human RD cells measured at 24 hrs post-infection by luciferase reporter gene assay", "type": "functional, organism-based", "settings": "Enterovirus A", "summary_of_the_method": "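RD cells at 1×10^4/well, cultured overnight, were infected with EV71(FY)-Luc at MOI 1 and treated with compound immediately afterwards. Luminescence read-out; EC50 is 50% signal reduction.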"}, "[11]": {"assay": "Cytotoxicity against human Huh7.5.1 cells assessed as decrease in cell viability after 48 hrs by WST1 assay", "type": "cell-based", "summary_of_the_method": "as §3"}, "[12]": {"target": "Inosine-5'-monophosphate dehydrogenase 2 (Homo sapiens) (UniProt P12268)", "sequence (P12268 2-514 limits assumed)": "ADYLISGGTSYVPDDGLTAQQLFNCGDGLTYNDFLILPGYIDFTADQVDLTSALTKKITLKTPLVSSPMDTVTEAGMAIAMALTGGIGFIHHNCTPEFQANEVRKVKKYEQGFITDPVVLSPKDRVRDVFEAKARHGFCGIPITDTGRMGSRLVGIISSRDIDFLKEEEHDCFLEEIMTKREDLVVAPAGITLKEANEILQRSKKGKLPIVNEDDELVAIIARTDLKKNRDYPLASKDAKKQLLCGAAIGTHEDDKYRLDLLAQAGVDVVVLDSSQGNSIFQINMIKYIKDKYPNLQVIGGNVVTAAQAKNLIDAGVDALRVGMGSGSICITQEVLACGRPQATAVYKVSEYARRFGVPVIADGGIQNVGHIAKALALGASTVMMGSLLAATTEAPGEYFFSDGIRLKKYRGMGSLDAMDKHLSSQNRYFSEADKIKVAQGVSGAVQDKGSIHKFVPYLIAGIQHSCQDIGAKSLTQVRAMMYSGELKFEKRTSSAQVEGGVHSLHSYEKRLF", "assay": "Binding affinity to IMPDH2 (unknown origin)"}, "Homo sapiens": {"species": "Homo sapiens", "assay": "Binding affinity to C-terminal 6-His tagged recombinant human DHODH N-terminal domain delta29 mutant expressed in Escherichia coli BL21(DE3) assessed as reduction in pronase-mediated protein degradation incubated for 1 hr followed by pronase addition and measured after 15 mins by SDS-PAGE based Western blot analysis", "summary_of_the_method": "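DARTS used Δ29 human DHODH with a C-terminal His6 tag, expressed in E. coli BL21(DE3) and purified on HisTrap then Superdex200. Protein at 20 μg/ml in TNC buffer (50 mM Tris pH 8.0, 50 mM NaCl, 10 mM CaCl2) was incubated 1 h at RT with compound or DMSO. Pronase followed, 15 min at 37 °C; protease-inhibitor quench; anti-DHODH western blot.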"}},
  "note": "Calls of active or inactive are those of the source. No cut-off for these calls is given here.",
  "data": [
    {"smiles": "CCN(CC)c1ccc(Oc2ccc(-c3[nH]c4cccc(F)c4c(=O)c3C)cc2F)cc1", "values": [
      {"measurement": "Activity", "setting": "Hepatitis C virus [1]", "result": "Dose-dependent effect"},
      {"measurement": "CI", "setting": "Hepatitis C virus [2]", "result": ">50"},
      {"measurement": "Activity", "setting": "Hepatitis C virus [3]", "result": "Dose-dependent effect"},
      {"measurement": "Activity", "setting": "[4]", "result": "inactive"},
      {"measurement": "CC50 at 48 h", "setting": "[5]", "result": "> 2500", "unit": "nM"},
      {"measurement": "Activity", "setting": "[6]", "result": "Active"},
      {"measurement": "selectivity ratio", "setting": "[7]", "result": "> 10"},
      {"measurement": "Activity", "setting": "Hepatitis C virus [8]", "result": "Dose-dependent effect"},
      {"measurement": "CI", "setting": "Hepatitis C virus [9]", "result": ">=10 - 50"},
      {"measurement": "CC50 at 48 h", "setting": "[10]", "result": "> 2500", "unit": "nM"},
      {"measurement": "EC50", "setting": "Enterovirus A71", "result": 4, "unit": "nM"},
      {"measurement": "CC50 at 48 h", "setting": "[11]", "result": "> 2500", "unit": "nM"},
      {"measurement": "Activity", "setting": "[12]", "result": "inactive"},
      {"measurement": "Activity", "setting": "Homo sapiens", "result": "Dose-dependent effect"}
    ]}
  ]
}
